According to ChEMBL document CHEMBL6120954, “Development of Fragment-Based Inhibitors of the Bacterial Deacetylase LpxC with Low Nanomolar Activity” (J Med Chem, 2024):
Values after ≈ are worked out from the molar mass of the structure shown.

Tests used:
[1] = Inhibition of Escherichia coli LpxC C63A mutant assessed as inhibition constant incubated for 30 mins by microplate reader analysis
Summary of the method: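 Purified E. coli LpxC C63A (15 nM final), expressed in E. coli BL21(DE3), with 25 μM UDP-3-O-[(R)-3-hydroxymyristoyl]-N-acetylglucosamine. Buffer was 40 mM MES pH 6.0, 80 μM DTT, 0.02% Brij 35 and 2% DMSO, with inhibitor at 20 nM–20 μM, for 30 min at 37 °C. The reaction was stopped with NaOH, neutralised with acetic acid, and product was derivatised with o-phthaldialdehyde/2-mercaptoethanol (ex 340, em 460 nm). Runs were done at least three times.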

Homo sapiens = species: Homo sapiens; experiment: Inhibition of TACE (unknown origin) at 100 uM relative to control
[2] = Metabolic stability in CD-1 mouse microsome; assay type: ADME; conditions: microsomes
[3] = Plasma protein binding in human; assay type: ADME, cell-free
Escherichia coli [4] = experiment: Antibacterial activity against Escherichia coli BL21(DE3) assessed as Diameter of inhibition zone incubated for 20 hrs by disc diffusion assay; assay type: functional
Summary of the method: (§1)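 E. coli BL21(DE3) and the defective strain D22 were grown overnight in LB at 37 °C and 200 rpm, and 150 μL was spread on LB agar. Each compound (0.15 μmol in 10 or 15 μL DMSO) was spotted on 6 mm filter paper discs, with DMSO as negative and CHIR-090 as positive control. Plates were incubated overnight at 37 °C and the growth-inhibition zone diameter was measured.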

[5] = biological target: Elastase (Pseudomonas aeruginosa (strain ATCC 15692 / PAO1 / 1C / PRS 101 / LMG12228)) (UniProt P14756); experiment: Inhibition of Pseudomonas aeruginosa PA14 LasB at 20 uM by FRET assay relative to control
Sequence of Elastase (Pseudomonas aeruginosa (strain ATCC 15692 / PAO1 / 1C / PRS 101 / LMG12228)) (P14756 198-498 limits assumed): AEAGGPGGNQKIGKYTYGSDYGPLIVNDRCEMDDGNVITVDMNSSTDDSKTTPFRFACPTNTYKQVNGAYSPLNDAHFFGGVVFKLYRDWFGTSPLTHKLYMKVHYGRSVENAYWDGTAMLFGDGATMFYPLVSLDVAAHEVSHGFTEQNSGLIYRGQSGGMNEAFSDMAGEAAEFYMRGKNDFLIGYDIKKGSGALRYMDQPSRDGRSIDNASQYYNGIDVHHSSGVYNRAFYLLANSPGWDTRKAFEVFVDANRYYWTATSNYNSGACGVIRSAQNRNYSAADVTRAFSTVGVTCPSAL

Escherichia coli [6] = experiment: Antibacterial activity against Escherichia coli BL21(DE3) assessed as inhibition of visible bacterial growth incubated for 20 hrs by microdilution method; assay type: functional
Summary of the method: (§2)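 Broth microdilution in LB. Overnight cultures (37 °C, 200 rpm) were diluted 1:1000 and mixed with 2-fold compound dilutions in DMSO, giving 5 × 10⁵ cfu mL⁻¹, 5% DMSO and final compound concentrations of 64–0.016 μg mL⁻¹. Plates were incubated 20 h at 37 °C. MIC was the lowest concentration preventing visible growth, from at least three runs on separate days.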

Escherichia coli [7] = experiment: Antibacterial activity against Escherichia coli D22 assessed as inhibition of visible bacterial growth incubated for 20 hrs by microdilution method; assay type: functional; summary of the method: as §2
Escherichia coli [8] = experiment: Antibacterial activity against Escherichia coli D22 assessed as diameter of inhibition zone incubated for 20 hrs by disc diffusion assay; assay type: functional; summary of the method: as §1
[9] = Metabolic stability in CD-1 mouse liver S9 fraction assessed as half life in presence of NADPH by HPLC-MS/MS analysis; assay type: ADME, subcellular
Summary of the method: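 Compound at 1 μM was incubated at 37 °C for 120 min with pooled mouse liver S9 (1 mg/mL), 2 mM NADPH, 1 mM UDPGA, 10 mM MgCl₂, 5 mM GSH and 0.1 mM PAPS. Aliquots taken at set times were quenched with 2 volumes of cold acetonitrile containing diphenhydramine internal standard and centrifuged. Remaining compound was quantified by HPLC–MS/MS to derive half-life, with testosterone, verapamil and ketoconazole as activity controls.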

Elastase = Elastase (Pseudomonas aeruginosa (strain ATCC 15692 / PAO1 / 1C / PRS 101 / LMG12228), UniProt P14756); experiment: Inhibition of Pseudomonas aeruginosa PA14 LasB by FRET assay
Sequence of Elastase (P14756 whole entry): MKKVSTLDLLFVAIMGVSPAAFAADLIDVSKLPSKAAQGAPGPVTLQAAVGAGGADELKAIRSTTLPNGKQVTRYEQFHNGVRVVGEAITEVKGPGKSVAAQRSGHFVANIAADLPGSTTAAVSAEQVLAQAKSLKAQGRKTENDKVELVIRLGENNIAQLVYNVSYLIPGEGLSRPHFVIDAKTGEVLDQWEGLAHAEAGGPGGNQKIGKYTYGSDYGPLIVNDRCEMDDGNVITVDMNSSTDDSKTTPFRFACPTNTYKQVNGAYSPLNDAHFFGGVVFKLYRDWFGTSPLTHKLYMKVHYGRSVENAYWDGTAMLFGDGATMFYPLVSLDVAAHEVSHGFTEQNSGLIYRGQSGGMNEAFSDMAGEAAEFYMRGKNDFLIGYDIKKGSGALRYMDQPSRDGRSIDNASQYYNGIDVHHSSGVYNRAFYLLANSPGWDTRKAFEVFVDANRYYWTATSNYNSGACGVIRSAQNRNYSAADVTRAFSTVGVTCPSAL

[10] = biological target: T1, UDP-3-O-acyl-N-acetylglucosamine deacetylase (Pseudomonas aeruginosa, UniProt B5ATN6); experiment: Inhibition of Pseudomonas aeruginosa LpxC
T1 sequence (B5ATN6 whole entry): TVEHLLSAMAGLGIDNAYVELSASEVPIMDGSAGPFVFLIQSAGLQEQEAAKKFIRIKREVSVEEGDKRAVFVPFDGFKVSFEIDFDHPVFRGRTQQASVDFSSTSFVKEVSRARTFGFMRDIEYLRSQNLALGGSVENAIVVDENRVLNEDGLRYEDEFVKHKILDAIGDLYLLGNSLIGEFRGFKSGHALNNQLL
Summary of the method: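 Buffer was 50 mM potassium phosphate pH 7.5, 80 μM DTT, 0.02% Brij 35 and 2% DMSO, with inhibitor at 5 nM–5 μM, for 30 min at 37 °C. The reaction was stopped with HCl. Substrate and product were quantified by LC–MS/MS MRM peak areas relative to the uninhibited reaction, in at least two runs.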

O=C(NC[C@@H](OCc1ccc(C#Cc2ccc(CN3CCOCC3)cc2)cc1)C(=O)NO)c1ccc(-c2ccccc2)cc1
Ki [1]: > 2540 nM

O=C(NC[C@H](OCc1ccc(C#Cc2ccc(CN3CCOCC3)cc2)cc1)C(=O)NO)c1ccc2ccccc2n1
Ki [1]: 377 nM

O=C(NC[C@H](OCc1ccc(C#Cc2ccc(CN3CCOCC3)cc2)cc1)C(=O)NO)c1c[nH]c2ccccc12
inhibition (Homo sapiens): < 10%
Ki [1]: 10.7 nM
Stability [2]: Stable
fraction unbound [3]: < 0.03

O=C(NO)[C@H](COCc1ccccc1)OCc1ccc(C#Cc2ccc(CN3CCOCC3)cc2)cc1
diameter of the inhibition zone (DIZ) (Escherichia coli [4]): <=6 mm

O=C(NO)[C@H](OCc1ccc(C#Cc2ccc(CN3CCOCC3)cc2)cc1)[C@@H](O)COCc1ccccc1
inhibition [5]: < 10%
MIC (Escherichia coli [6]): > 64 µg/mL
diameter of the inhibition zone (DIZ) (Escherichia coli [4]): 8.5 mm
Ki [1]: 870 nM
MIC (Escherichia coli [7]): 4 µg/mL (≈ 7.54 µM)
diameter of the inhibition zone (DIZ) (Escherichia coli [8]): 13.3 mm

O=C(NC[C@H](OCc1ccc(C#Cc2ccc(CN3CCOCC3)cc2)cc1)C(=O)NO)c1ccc(Oc2ccccc2)cc1
inhibition [5]: < 10%
Ki [1]: 323 nM

O=C(NC[C@H](OCc1ccc(C#Cc2ccc(CN3CCOCC3)cc2)cc1)C(=O)NO)c1ccc2[nH]ccc2c1
inhibition [5]: < 10%
Ki [1]: 9.46 nM
Stability [2]: Stable

O=C(NC[C@H](OCc1ccc(C#Cc2ccc(CN3CCOCC3)cc2)cc1)C(=O)NO)c1ccccc1
MIC (Escherichia coli [6]): > 16 µg/mL

O=C(NO)[C@H](CO)OCc1ccc(C#Cc2ccc(CN3CCOCC3)cc2)cc1
MIC (Escherichia coli [6]): 32 µg/mL (≈ 78 µM)
diameter of the inhibition zone (DIZ) (Escherichia coli [4]): 15.7 mm
Ki [1]: 410 nM
MIC (Escherichia coli [7]): 1 µg/mL (≈ 2.44 µM)
diameter of the inhibition zone (DIZ) (Escherichia coli [8]): 25.8 mm

O=C(NC[C@@H](OCc1ccc(C#Cc2ccc(CN3CCOCC3)cc2)cc1)C(=O)NO)c1cccc(-c2ccccc2)c1
Ki [1]: > 2540 nM

O=C(NC[C@H](OCc1ccc(C#Cc2ccc(CN3CCOCC3)cc2)cc1)C(=O)NO)c1cc[nH]n1
t1/2 [9]: 1.07 h
Stability [2]: Stable

O=C(NC[C@@H](OCc1ccc(C#Cc2ccc(CN3CCOCC3)cc2)cc1)C(=O)NO)c1ccc2[nH]ccc2c1
Ki [1]: 1150 nM

O=C(NO)[C@H](OCc1ccc(C#Cc2ccc(CN3CCOCC3)cc2)cc1)[C@H](O)COCc1ccccc1
inhibition [5]: < 10%

O=C(NO)[C@@H](CN(Cc1ccccc1)Cc1ccccc1)OCc1ccc(C#Cc2ccc(CN3CCOCC3)cc2)cc1
MIC (Escherichia coli [6]): > 64 µg/mL
diameter of the inhibition zone (DIZ) (Escherichia coli [4]): <=6 mm
Ki [1]: > 2540 nM
diameter of the inhibition zone (DIZ) (Escherichia coli [8]): <=6 mm

O=C(NO)[C@@H](OCc1ccc(C#Cc2ccc(CN3CCOCC3)cc2)cc1)[C@@H](O)COCc1ccccc1
inhibition [5]: 61%
MIC (Escherichia coli [6]): 4 µg/mL (≈ 7.54 µM)
diameter of the inhibition zone (DIZ) (Escherichia coli [4]): 11.2 mm
IC50 (Elastase): 17700 nM
Ki [1]: 280 nM
MIC (Escherichia coli [7]): 0.13 µg/mL (≈ 0.245 µM)
diameter of the inhibition zone (DIZ) (Escherichia coli [8]): 19.5 mm

O=C(NC[C@@H](OCc1ccc(C#Cc2ccc(CN3CCOCC3)cc2)cc1)C(=O)NO)c1cc(-c2ccccc2)[nH]n1
diameter of the inhibition zone (DIZ) (Escherichia coli [4]): <=6 mm
Ki [1]: > 2540 nM

Cc1noc(C)c1C(=O)NC[C@@H](OCc1ccc(C#Cc2ccc(CN3CCOCC3)cc2)cc1)C(=O)NO
inhibition [5]: < 10%
Ki [1]: > 2540 nM

O=C(NC[C@@H](OCc1ccc(C#Cc2ccc(CN3CCOCC3)cc2)cc1)C(=O)NO)c1ccccc1
MIC (Escherichia coli [6]): > 16 µg/mL

O=C(NC[C@H](OCc1ccc(C#Cc2ccc(CN3CCOCC3)cc2)cc1)C(=O)NO)c1cnc2ccccc2c1
inhibition [5]: < 10%
Ki [1]: 117 nM

O=C(NO)[C@H](CN(Cc1ccccc1)Cc1ccccc1)OCc1ccc(C#Cc2ccc(CN3CCOCC3)cc2)cc1
inhibition [5]: < 10%
MIC (Escherichia coli [6]): 8 µg/mL (≈ 13.6 µM)
diameter of the inhibition zone (DIZ) (Escherichia coli [4]): <=6 mm
Ki [1]: > 2540 nM

O=C(NC[C@@H](OCc1ccc(C#Cc2ccc(CN3CCOCC3)cc2)cc1)C(=O)NO)c1c[nH]c2ccccc12
Ki [1]: 1580 nM

O=C(NC[C@@H](OCc1ccc(C#Cc2ccc(CN3CCOCC3)cc2)cc1)C(=O)NO)c1cc2ccccc2[nH]1
Ki [1]: > 2540 nM

Cc1noc(C)c1COC[C@H](O)[C@H](OCc1ccc(C#Cc2ccc(CN3CCOCC3)cc2)cc1)C(=O)NO
inhibition [5]: < 10%

O=C(NC[C@H](OCc1ccc(C#Cc2ccc(CN3CCOCC3)cc2)cc1)C(=O)NO)c1cccc(-c2ccccc2)c1
inhibition [5]: < 10%
Ki [1]: 41.5 nM

CCc1ccc(-c2ccc(C(=O)N[C@H](C(=O)NO)[C@@H](C)NCc3ccccn3)cc2)cc1
IC50 [10]: 94.8 nM

O=C(NC[C@@H](OCc1ccc(C#Cc2ccc(CN3CCOCC3)cc2)cc1)C(=O)NO)c1ccc(Oc2ccccc2)cc1
Ki [1]: > 2540 nM

O=C(NO)[C@@H](COCc1ccccc1)OCc1ccc(C#Cc2ccc(CN3CCOCC3)cc2)cc1
diameter of the inhibition zone (DIZ) (Escherichia coli [4]): <=6 mm

O=C(COCc1ccc(C#Cc2ccc(CN3CCOCC3)cc2)cc1)NO
MIC (Escherichia coli [6]): 64 µg/mL (≈ 168 µM)
diameter of the inhibition zone (DIZ) (Escherichia coli [4]): 16.5 mm
Ki [1]: 1500 nM
MIC (Escherichia coli [7]): 1 µg/mL (≈ 2.63 µM)
diameter of the inhibition zone (DIZ) (Escherichia coli [8]): 20.3 mm

O=C(NC[C@H](OCc1ccc(C#Cc2ccc(CN3CCOCC3)cc2)cc1)C(=O)NO)c1ccc(-c2ccccc2)cc1
inhibition [5]: < 10%
Ki [1]: > 2540 nM

O=C(NC[C@H](OCc1ccc(C#Cc2ccc(CN3CCOCC3)cc2)cc1)C(=O)NO)c1cc2ccccc2[nH]1
inhibition [5]: < 10%
Ki [1]: 87 nM

Cc1noc(C)c1C(=O)NC[C@H](OCc1ccc(C#Cc2ccc(CN3CCOCC3)cc2)cc1)C(=O)NO
Ki [1]: 127 nM

O=C(NC[C@@H](OCc1ccc(C#Cc2ccc(CN3CCOCC3)cc2)cc1)C(=O)NO)c1ccc2ccccc2n1
diameter of the inhibition zone (DIZ) (Escherichia coli [4]): <=6 mm
Ki [1]: > 2540 nM

O=C(NO)[C@@H](CO)OCc1ccc(C#Cc2ccc(CN3CCOCC3)cc2)cc1
MIC (Escherichia coli [6]): 64 µg/mL (≈ 156 µM)
diameter of the inhibition zone (DIZ) (Escherichia coli [4]): 12.3 mm
Ki [1]: 240 nM
MIC (Escherichia coli [7]): 2 µg/mL (≈ 4.87 µM)
diameter of the inhibition zone (DIZ) (Escherichia coli [8]): 22 mm

O=C(NC[C@@H](OCc1ccc(C#Cc2ccc(CN3CCOCC3)cc2)cc1)C(=O)NO)c1cnc2ccccc2c1
Ki [1]: > 2540 nM

O=C(NO)[C@@H](OCc1ccc(C#Cc2ccc(CN3CCOCC3)cc2)cc1)[C@H](O)COCc1ccccc1
inhibition [5]: 64.9%
IC50 (Elastase): 14800 nM

O=C(NC[C@H](OCc1ccc(C#Cc2ccc(CN3CCOCC3)cc2)cc1)C(=O)NO)c1cc(-c2ccccc2)[nH]n1
inhibition [5]: < 10%
Ki [1]: 85.2 nM
